According to ChEMBL document CHEMBL1275272, “Synthesis, characterization and antimicrobial activity of some disubstituted 1,3,4-oxadiazoles carrying 2-(aryloxymethyl)phenyl moiety” (2010):
Converted amounts (≈) assume the structure as drawn.

Experiments:
Format in all cases: functional
Aspergillus fumigatus = test: Antifungal activity against Aspergillus fumigatus after 16 to 18 hrs by serial dilution method; conditions: for MIC: Aspergillus fumigatus
Klebsiella pneumoniae = test: Antibacterial activity against Klebsiella pneumoniae after 16 to 18 hrs by serial dilution method; conditions: for MIC: Klebsiella pneumoniae
Staphylococcus aureus = test: Antibacterial activity against Staphylococcus aureus after 16 to 18 hrs by serial dilution method; conditions: for MIC: Staphylococcus aureus
Procedure, shortened: (§1)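 The test compound was dissolved in DMF and serially diluted. A standard drop of the prepared microbial culture was added to each dilution, and tubes were incubated at 37 °C for 16–18 h. MIC was taken as the highest dilution that stayed clear with no visible turbidity.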

Pseudomonas aeruginosa = test: Antibacterial activity against Pseudomonas aeruginosa after 16 to 18 hrs by serial dilution method; conditions: for MIC: Pseudomonas aeruginosa; procedure, shortened: as §1
Talaromyces marneffei = test: Antifungal activity against Penicillium marneffei after 16 to 18 hrs by serial dilution method; conditions: for MIC: Talaromyces marneffei; procedure, shortened: as §1
[1] = system: Trichophyton mentagrophytes; test: Antifungal activity against Trichophyton mentagrophytes after 16 to 18 hrs by serial dilution method; conditions: for MIC: Trichophyton mentagrophytes
Escherichia coli = test: Antibacterial activity against Escherichia coli after 16 to 18 hrs by serial dilution method; conditions: for MIC: Escherichia coli; procedure, shortened: as §1
Aspergillus flavus = test: Antifungal activity against Aspergillus flavus after 16 to 18 hrs by serial dilution method; conditions: for MIC: Aspergillus flavus; procedure, shortened: as §1

SMILES	inhibition zone (IZ) (Aspergillus fumigatus) [mm]	MIC (Aspergillus fumigatus) [µg/mL]	inhibition zone (IZ) (Klebsiella pneumoniae) [mm]	MIC (Klebsiella pneumoniae) [µg/mL]	inhibition zone (IZ) (Staphylococcus aureus) [mm]	MIC (Staphylococcus aureus) [µg/mL]	inhibition zone (IZ) (Pseudomonas aeruginosa) [mm]	MIC (Pseudomonas aeruginosa) [µg/mL]	inhibition zone (IZ) (Talaromyces marneffei) [mm]	MIC (Talaromyces marneffei) [µg/mL]	inhibition zone (IZ) [1] [mm]	MIC [1] [µg/mL]	inhibition zone (IZ) (Escherichia coli) [mm]	MIC (Escherichia coli) [µg/mL]	inhibition zone (IZ) (Aspergillus flavus) [mm]	MIC (Aspergillus flavus) [µg/mL]
Cc1cc(C)cc(-c2nnc(-c3ccccc3COc3ccccc3C)o2)c1	16	6.25 (≈ 16.9 µM)	11	12.5 (≈ 33.7 µM)	11	12.5 (≈ 33.7 µM)	11	12.5 (≈ 33.7 µM)	11	12.5 (≈ 33.7 µM)	11	12.5 (≈ 33.7 µM)	11	12.5 (≈ 33.7 µM)	11	12.5 (≈ 33.7 µM)
Cc1cccc(OCc2ccccc2-c2nn(CN3CCOCC3)c(=S)o2)c1	11	12.5 (≈ 31.4 µM)	11	12.5 (≈ 31.4 µM)	11	12.5 (≈ 31.4 µM)	11	12.5 (≈ 31.4 µM)	11	12.5 (≈ 31.4 µM)	11	12.5 (≈ 31.4 µM)	11	12.5 (≈ 31.4 µM)	11	12.5 (≈ 31.4 µM)
Cc1ccc(OCc2ccccc2-c2nnc(-c3ccc(Cl)cc3)o2)cc1	<10	25 (≈ 66.3 µM)	<10	25 (≈ 66.3 µM)	<10	25 (≈ 66.3 µM)	<10	25 (≈ 66.3 µM)	<10	25 (≈ 66.3 µM)	<10	25 (≈ 66.3 µM)	<10	25 (≈ 66.3 µM)	<10	25 (≈ 66.3 µM)
CCSc1nnc(-c2ccccc2COc2ccc(C)cc2)o1	<10	25 (≈ 76.6 µM)	<10	25 (≈ 76.6 µM)	<10	25 (≈ 76.6 µM)	<10	25 (≈ 76.6 µM)	<10	25 (≈ 76.6 µM)	<10	25 (≈ 76.6 µM)	<10	25 (≈ 76.6 µM)	<10	25 (≈ 76.6 µM)
FC(F)(F)c1cccc(NCn2nc(-c3ccccc3COc3ccc(Cl)cc3)oc2=S)c1	16	6.25 (≈ 12.7 µM)	16	6.25 (≈ 12.7 µM)	16	6.25 (≈ 12.7 µM)	16	6.25 (≈ 12.7 µM)	16	6.25 (≈ 12.7 µM)	16	6.25 (≈ 12.7 µM)	16	6.25 (≈ 12.7 µM)	16	6.25 (≈ 12.7 µM)
Cc1ccccc1OCc1ccccc1-c1nnc(SCc2ccc(Cl)cc2Cl)o1	16	6.25 (≈ 13.7 µM)	16	6.25 (≈ 13.7 µM)	16	6.25 (≈ 13.7 µM)	16	6.25 (≈ 13.7 µM)	16	6.25 (≈ 13.7 µM)	11	12.5 (≈ 27.3 µM)	11	12.5 (≈ 27.3 µM)	16	6.25 (≈ 13.7 µM)
Cc1cccc(CSc2nnc(-c3ccccc3COc3ccccc3C)o2)c1	16	6.25 (≈ 15.5 µM)	11	12.5 (≈ 31.1 µM)	11	12.5 (≈ 31.1 µM)	11	12.5 (≈ 31.1 µM)	11	12.5 (≈ 31.1 µM)	11	12.5 (≈ 31.1 µM)	11	12.5 (≈ 31.1 µM)	11	12.5 (≈ 31.1 µM)
Cc1ccc(OCc2ccccc2-c2nnc(SCc3ccc(Cl)cc3)o2)cc1	11	12.5 (≈ 29.6 µM)	11	12.5 (≈ 29.6 µM)	11	12.5 (≈ 29.6 µM)	11	12.5 (≈ 29.6 µM)	11	12.5 (≈ 29.6 µM)	11	12.5 (≈ 29.6 µM)	11	12.5 (≈ 29.6 µM)	11	12.5 (≈ 29.6 µM)
Cc1cccc(OCc2ccccc2-c2nnc(SCc3ccccc3)o2)c1	<10	25 (≈ 64.4 µM)	<10	25 (≈ 64.4 µM)	<10	25 (≈ 64.4 µM)	<10	25 (≈ 64.4 µM)	<10	25 (≈ 64.4 µM)	<10	25 (≈ 64.4 µM)	<10	25 (≈ 64.4 µM)	<10	25 (≈ 64.4 µM)
Cc1cccc(OCc2ccccc2-c2nnc(-c3ccc(Cl)cc3)o2)c1	<10	25 (≈ 66.3 µM)	<10	25 (≈ 66.3 µM)	<10	25 (≈ 66.3 µM)	<10	25 (≈ 66.3 µM)	<10	25 (≈ 66.3 µM)	<10	25 (≈ 66.3 µM)	<10	25 (≈ 66.3 µM)	<10	25 (≈ 66.3 µM)
CCSc1nnc(-c2ccccc2COc2ccccc2C)o1	<10	25 (≈ 76.6 µM)	<10	25 (≈ 76.6 µM)	<10	25 (≈ 76.6 µM)	<10	25 (≈ 76.6 µM)	<10	25 (≈ 76.6 µM)	<10	25 (≈ 76.6 µM)	<10	25 (≈ 76.6 µM)	<10	25 (≈ 76.6 µM)
Cc1ccc(OCc2ccccc2-c2nnc(-c3cccc(Br)c3)o2)cc1	<10	25 (≈ 59.3 µM)	<10	25 (≈ 59.3 µM)	<10	25 (≈ 59.3 µM)	<10	25 (≈ 59.3 µM)	<10	25 (≈ 59.3 µM)	<10	25 (≈ 59.3 µM)	<10	25 (≈ 59.3 µM)	<10	25 (≈ 59.3 µM)
Clc1ccc(OCc2ccccc2-c2nnc(SCc3ccccc3)o2)cc1	<10	25 (≈ 61.1 µM)	<10	25 (≈ 61.1 µM)	<10	25 (≈ 61.1 µM)	<10	25 (≈ 61.1 µM)	<10	25 (≈ 61.1 µM)	<10	25 (≈ 61.1 µM)	<10	25 (≈ 61.1 µM)	<10	25 (≈ 61.1 µM)
Clc1ccc(CSc2nnc(-c3ccccc3COc3ccc(Cl)cc3)o2)cc1	11	12.5 (≈ 28.2 µM)	11	12.5 (≈ 28.2 µM)	11	12.5 (≈ 28.2 µM)	11	12.5 (≈ 28.2 µM)	11	12.5 (≈ 28.2 µM)	11	12.5 (≈ 28.2 µM)	11	12.5 (≈ 28.2 µM)	11	12.5 (≈ 28.2 µM)
Cc1ccc(OCc2ccccc2-c2nn(CNc3cccc(C(F)(F)F)c3)c(=S)o2)cc1	16	6.25 (≈ 13.3 µM)	16	6.25 (≈ 13.3 µM)	16	6.25 (≈ 13.3 µM)	16	6.25 (≈ 13.3 µM)	16	6.25 (≈ 13.3 µM)	16	6.25 (≈ 13.3 µM)	16	6.25 (≈ 13.3 µM)	16	6.25 (≈ 13.3 µM)
Cc1ccc(OCc2ccccc2-c2nn(CNc3ccc(Cl)cc3C(=O)C(F)(F)F)c(=S)o2)cc1	<10	25 (≈ 46.8 µM)	<10	25 (≈ 46.8 µM)	<10	25 (≈ 46.8 µM)	<10	25 (≈ 46.8 µM)	<10	25 (≈ 46.8 µM)	<10	25 (≈ 46.8 µM)	<10	25 (≈ 46.8 µM)	<10	25 (≈ 46.8 µM)
Cc1ccc(OCc2ccccc2-c2nn(CNc3cc(C)ccc3Cl)c(=S)o2)cc1	<10	25 (≈ 55.3 µM)	<10	25 (≈ 55.3 µM)	<10	25 (≈ 55.3 µM)	<10	25 (≈ 55.3 µM)	<10	25 (≈ 55.3 µM)	<10	25 (≈ 55.3 µM)	<10	25 (≈ 55.3 µM)	<10	25 (≈ 55.3 µM)
